Assay results reported in ChEMBL document CHEMBL3046765, “Subnanomolar inhibitor of cytochrome bc1 complex designed by optimizing interaction with conformationally flexible residues” (J Am Chem Soc, 2010).
pKi: −log10 of the molar value. Activity calls are given as the source filed them. The rule behind the calls is not given here.

Key:
[1] = target: T1, Succinate dehydrogenase [ubiquinone] iron-sulfur subunit, mitochondrial (Sus scrofa) (UniProt Q007T0); assay: Inhibition of Sus scrofa (pig) heart succinate-cytochrome c reductase (Electron transport protein complex 2/3) using succinate and cytochrome c as substrate by spectrophotometric analysis
T1 sequence (whole entry): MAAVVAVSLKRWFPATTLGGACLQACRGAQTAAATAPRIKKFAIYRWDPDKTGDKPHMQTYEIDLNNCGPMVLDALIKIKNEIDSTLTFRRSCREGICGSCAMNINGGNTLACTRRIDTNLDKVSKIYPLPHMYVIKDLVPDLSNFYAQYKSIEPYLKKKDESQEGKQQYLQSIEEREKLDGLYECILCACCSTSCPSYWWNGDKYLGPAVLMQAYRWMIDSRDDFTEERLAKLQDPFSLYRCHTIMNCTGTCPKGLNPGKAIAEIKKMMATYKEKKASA
Summary of the method: (§1)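 Progress curves at 0–5 nM inhibitor fitted by nonlinear regression for v0, vs, kobs; kobs versus inhibitor gives k+0, k−0; Ki = k−0/k+0. Cytochrome c 4–48 µM varied at fixed inhibitor for mechanism.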

[2] = target: Succinate-ubiquinone oxidoreductase (Sus scrofa) (UniProt A5GZW8+D0VWV4); assay: Inhibition of Sus scrofa (pig) heart succinate-ubiquinone reductase using succinate and DCIP as substrate by spectrophotometric analysis by spectrophotometric analysis; type: protein-complex assay
Summary of the method: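 Porcine heart SCR preparation; complex II activity as succinate oxidation by 53 µM DCIP in 100 mM PBS pH 7.4, 0.3 mM EDTA, 20 mM succinate, 23°C, started by enzyme addition. DCIP reduction followed continuously at A600 (ε 21 mM−1cm−1) with varying inhibitor concentrations.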

Cytochrome b = Cytochrome b (Sus scrofa, UniProt P24964); assay: Inhibition of Sus scrofa (pig) heart cytochrome bc1 complex using succinate and cytochrome c as substrates by spectrophotometric analysis
Sequence of Cytochrome b (P24964 whole entry): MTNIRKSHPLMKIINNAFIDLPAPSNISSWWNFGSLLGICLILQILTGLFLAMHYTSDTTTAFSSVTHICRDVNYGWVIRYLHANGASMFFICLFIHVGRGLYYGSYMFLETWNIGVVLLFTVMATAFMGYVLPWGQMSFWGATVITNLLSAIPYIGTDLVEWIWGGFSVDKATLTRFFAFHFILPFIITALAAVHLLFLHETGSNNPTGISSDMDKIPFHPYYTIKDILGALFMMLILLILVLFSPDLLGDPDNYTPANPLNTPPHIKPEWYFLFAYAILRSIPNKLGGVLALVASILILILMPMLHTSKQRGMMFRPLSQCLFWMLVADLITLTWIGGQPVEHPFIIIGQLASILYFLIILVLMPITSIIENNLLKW

[3] = target: T1, Succinate dehydrogenase [ubiquinone] iron-sulfur subunit, mitochondrial (Sus scrofa); assay: Inhibition of Sus scrofa (pig) heart succinate-cytochrome c reductase (Electron transport protein complex 2/3) using succinate and cytochrome c as substrate at 1 to 5 nM by spectrophotometric analysis; summary of the method: as §1
Sus scrofa [4] = species: Sus scrofa; assay: Competitive inhibition of Sus scrofa (pig) heart cytochrome bc1 complex using ubiquinol as substrate
[5] = target: Cytochrome b (Sus scrofa) (UniProt P24964); assay: Inhibition of Sus scrofa (pig) heart cytochrome bc1 complex using succinate as substrate at 7.5 to 25 nM by spectropfhotometric analysis
Sequence of Cytochrome b (Sus scrofa) (P24964 whole entry): as above

[6] = target: Cytochrome b (Sus scrofa) (UniProt P24964); assay: Ratio of azoxystobin Ki to compound Ki for Sus scrofa (pig) heart cytochrome bc1 complex
Sus scrofa [7] = species: Sus scrofa; assay: Non-competitive inhibition of Sus scrofa (pig) heart cytochrome bc1 complex using cytochrome c as substrate; summary of the method: as §1
[8] = target: Cytochrome b (Sus scrofa) (UniProt P24964); assay: Ratio of pyraclostrobin Ki to compound Ki for Sus scrofa (pig) heart cytochrome bc1 complex
[9] = target: Cytochrome b (Sus scrofa) (UniProt P24964); assay: Ratio of kresoxim-methyl Ki to compound Ki for Sus scrofa (pig) heart cytochrome bc1 complex

CO/C=C(/C(=O)OC)c1ccccc1COc1cc(-c2ccccc2O)nn1C
inhibition [1]: Active | inhibition [2]: inactive | pKi (Cytochrome b): 8.92

CO/C=C(/C(=O)OC)c1ccccc1COc1cc(-c2cc(C)ccc2OC)nn1C
pKi (Cytochrome b): 7.70

CO/C=C(/C(=O)OC)c1ccccc1Oc1cc(Oc2ccccc2C#N)ncn1 [AZOXYSTROBIN]
pKi (Cytochrome b): 6.53

CO/C=C(/C(=O)OC)c1ccccc1COc1cc(-c2ccccc2OCc2ccccc2)nn1C
pKi (Cytochrome b): 7.90

CO/N=C(/C(=O)OC)c1ccccc1COc1cc(-c2ccccc2O)nn1C
inhibition [1]: Active | inhibition [2]: inactive | pKi (Cytochrome b): 8.42

COC(=O)N(OC)c1ccccc1COc1ccn(-c2ccc(Cl)cc2)n1 [PYRACLOSTROBIN]
pKi (Cytochrome b): 8.48

CO/C=C(/C(=O)OC)c1ccccc1COc1cc(-c2ccccc2OC(=O)c2ccc(F)cc2)nn1C
pKi (Cytochrome b): 7.01

CO/C=C(/C(=O)OC)c1ccccc1COc1cc(-c2cc(Cl)ccc2O)nn1C
inhibition [3]: Active | inhibition (Sus scrofa [4]): Active | inhibition [5]: Active | inhibition [2]: inactive | Ratio Ki [6]: 522 | pKi (Cytochrome b): 9.24 | inhibition (Sus scrofa [7]): Active | Ratio Ki [8]: 5.8 | Ratio Ki [9]: 280

CO/C=C(/C(=O)OC)c1ccccc1COc1cc(-c2cc(C)ccc2O)nn1C
inhibition [1]: Active | inhibition [2]: inactive | pKi (Cytochrome b): 8.51

CO/C=C(/C(=O)OC)c1ccccc1COc1cc(-c2ccccc2OC)nn1C
pKi (Cytochrome b): 7.54

CO/N=C(/C(=O)OC)c1ccccc1COc1ccccc1C [KRESOXIM-METHYL]
pKi (Cytochrome b): 6.80
